This is a sample that favours compounds with a hit; in the whole collection about 1.5% have one here.
PG9 Ab binder: small molecules binding HIV-1 gp120 antibody PG9; TR-FRET gp120-PG9 antibody binding; inhibition, % at 6.7 µM; 360,000 compounds, 0.43% hits; in the data active = inhibition above about 8.5%
NR1D1 modulator: modulators of human Rev-erb alpha DNA binding; P20393; Rev-erbα–FITC-DNA binding, fluorescence polarization, 90 min; activity, % at 10 µM; 370,000 compounds, 0.79% hits; AID 1259318;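 active = activity above about 14%, limit read from the data; passing the limit was not always enough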
NR2E3 ag-1: human photoreceptor-specific nuclear receptor agonism. CHO-S Gal4-NCOR/VP16-NR2E3 two-hybrid, luciferase. AID 602229. Q9Y5X4. inhibition of corepressor binding, % at 3.98 µM. 360,000 compounds, 0.35% hits;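 active = inhibition above the mean of all tested compounds plus 3 SD, cut at about 70% in these data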;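 also: higher means lower luciferase signal from less NR2E3 corepressor binding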
Target sequence (Q9Y5X4 whole entry, looked up, the tested form may be a part): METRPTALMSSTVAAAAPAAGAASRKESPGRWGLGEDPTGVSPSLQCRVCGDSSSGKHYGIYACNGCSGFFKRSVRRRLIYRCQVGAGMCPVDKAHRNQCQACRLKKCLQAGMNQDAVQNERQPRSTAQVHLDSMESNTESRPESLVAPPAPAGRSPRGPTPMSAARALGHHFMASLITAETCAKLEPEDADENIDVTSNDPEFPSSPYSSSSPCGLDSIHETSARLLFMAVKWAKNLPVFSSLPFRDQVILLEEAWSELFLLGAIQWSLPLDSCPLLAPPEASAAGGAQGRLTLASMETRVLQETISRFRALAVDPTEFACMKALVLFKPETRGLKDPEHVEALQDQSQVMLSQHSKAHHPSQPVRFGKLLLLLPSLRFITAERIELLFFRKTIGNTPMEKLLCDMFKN
NR2E3 ag-2: NR2E3 (human) agonism. Q9Y5X4. GST-NR2E3/biotin-RetCOR TR-FRET, 1536-well. inhibition of corepressor binding, % at 4.78 µM. 320,000 compounds, 0.12% hits;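 active = percent inhibition above the cutoff of mean plus 3 SD of all tested compounds, set per screening campaign, cut at about 20% in these data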
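System: GST-tagged NR2E3 plus biotinylated RetCOR corepressor; Amount: 1.35 nM GST-tagged NR2E3 final; Dosing: single nominal compound dose of 4.8 µM; Schedule: 5 h incubation at 4 °C; Technique: TR-FRET with europium anti-GST and streptavidin-D2, 340 nm excitation; Controls: biotin wells as high control, 0.6% DMSO wells as low control.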
NR1D1 mod conf: confirmation of modulators of human Rev-erb alpha DNA binding; AID 1259319; activation, % at 25 µM; Rev-erb alpha FITC-DNA binding, fluorescence polarization, 90 min; 3,000 compounds, 61% hits; shares compounds with NR1D1 modulator;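 active = activation at or above a set limit, or at least 3 SD above the negative control mean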
RORg DNA counter: affects RORgamma DNA binding in a Rev-erb alpha counter-screen; purified RORgamma protein-FITC-DNA binding, fluorescence polarization; shares compounds with NR1D1 modulator; IC50, µM; AID 1259320; 910 compounds, 8% hits;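 active = Compounds whose fitted half-maximal concentration for disrupting protein-DNA binding is below 10 micromolar; the record names Rev-erb in its text, so the target is in doubt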
Of the large screens only hits and unclear results are named; the others gave an inactive call (follow-up assays come after a bar, where shown).

NS(=O)(=O)c1ccc(Nc2ccc([N+](=O)[O-])c3nonc23)cc1	NR1D1 modulator 26.7 | NR1D1 mod conf inactive
CC(=O)Nc1ccc(S(=O)(=O)N2CCN(Cc3nc4sc(C)c(C)c4c(=O)[nH]3)CC2)cc1	NR1D1 modulator 31 | NR1D1 mod conf inactive
O=C(CCCC(=O)OCC(=O)c1cccs1)Nc1ccc(F)cc1	none
O=C1C[C@@H](C(=O)Nc2ccc(Cl)cc2)[C@@H](c2ccccc2)O1	none (no result: PG9 Ab binder, NR2E3 ag-1, NR2E3 ag-2)
O=C1NC(=O)c2c(Br)c(Br)c(Br)c(Br)c21	NR1D1 modulator 395 (no result: NR2E3 ag-2) | NR1D1 mod conf 442 | RORg DNA counter 7.5
C=C(C)CSc1nc(N)c2c(C)c(C)sc2n1	NR1D1 modulator 26 | NR1D1 mod conf 26
Cc1ccc(S(=O)(=O)N2CCN(C(=O)COC(=O)c3oc4ccccc4c3C)CC2)cc1	none
O=C(NC1CCCCN(Cc2cccc(F)c2)C1=O)c1cccc(F)c1 (stereo not given)	none (no result: PG9 Ab binder, NR2E3 ag-1, NR2E3 ag-2)
Cc1ccc2c(c1)S(=O)(=O)c1ccc3ccccc3c1N2	NR1D1 modulator 31.6 (no result: NR2E3 ag-2) | NR1D1 mod conf 14.6
Cc1ccc2nsnc2c1NC(=O)c1sc2ccccc2c1Cl	NR1D1 modulator 30.5 | NR1D1 mod conf 32.3 | RORg DNA counter inactive
COc1ccc(C[N+]2=C(N)NC3=C(C)Cn4c(=O)n(-c5ccccc5)c(=O)n4C3C2)c(OC)c1 (stereo not given)	none (no result: PG9 Ab binder, NR2E3 ag-1, NR2E3 ag-2)
O=C(Nc1nc2ccc(Cl)cc2s1)c1cccc(N2C(=O)CCC2=O)c1	NR1D1 modulator 43 | NR1D1 mod conf inactive
C=CCNC(=S)Nc1sc2c(c1C(=O)OCC)CC(C(C)C)OC2 (stereo not given)	none
COC(=O)c1ccccc1NC(=O)c1cc2ncc(Br)cn2n1	NR1D1 modulator 23.1 | NR1D1 mod conf inactive
Cc1ccc(Cl)cc1N1CCN(S(=O)(=O)c2ccc(-c3ccc(=O)[nH]n3)o2)CC1	NR1D1 modulator 135 | NR1D1 mod conf 138 | RORg DNA counter inactive
COC(=O)[C@]12C[C@H](CC(=O)NCc3ccc(C)o3)C(=O)N(Cc3cccc4ccccc34)C1=C[C@H](C(C)C)O[C@@H]2C1CC1	none (no result: PG9 Ab binder, NR2E3 ag-1, NR2E3 ag-2)
CCSc1nnc(NC(=O)CSc2nc3c(cc2C#N)CCCC3)s1	NR1D1 modulator 34 | NR1D1 mod conf 19
Nn1c(SCc2c(Cl)cccc2Cl)nnc1-c1n[nH]c2c1CCC2	none (no result: PG9 Ab binder, NR2E3 ag-1, NR2E3 ag-2)
Cc1c(NC(=O)c2ccc(NS(=O)(=O)c3ccc(F)c(F)c3)cc2)c(=O)n(-c2ccccc2)n1C	none (no result: NR2E3 ag-2)
C[C@H]1CN(S(=O)C(C)(C)C)[C@H](CCO)/C1=C\c1ccccc1 (stereo not given in full)	none (no result: NR2E3 ag-2)
CSc1nc(C)c2c(n1)N(c1ccc(C(F)(F)F)cc1)CC2	NR1D1 modulator 22.8 | NR1D1 mod conf inactive
COc1ccc(Cn2c(C)nc3c(c(=O)c4ccccc4n3C)c2=O)cc1	none
CSc1nc2ccc(S(=O)(=O)N3CCCCC3)cc2s1	none
CCOc1ccc(C(=O)Nc2cc(C)c3c(=O)oc4ccccc4c3n2)cc1	NR1D1 modulator 55.0 | NR1D1 mod conf 17.7
COC(=O)c1ccc(Cn2ccc3ccc(-c4ccc5ccn(Cc6ccc(C(=O)OC)cc6)c5c4)cc32)cc1	none (no result: PG9 Ab binder, NR2E3 ag-1, NR2E3 ag-2)
CCOC(=O)c1sc2nc(C)nc(NCc3ccccc3OC)c2c1C	none
Cc1cc(Nc2ccc(Cl)cc2)nc(NCc2ccccc2)n1	none
COc1ccc(-c2ccc(-c3noc(-c4cccc(OC)c4)n3)c(OC)n2)cc1	NR1D1 modulator 51.7 | NR1D1 mod conf inactive
Cc1ccccc1Cn1cc(S(=O)(=O)c2ccc(C(C)C)cc2)c(=O)c2cc3c(cc21)OCO3	NR1D1 modulator 40.3 | NR1D1 mod conf 21.3
O=C1COc2ccc(C(=O)CSc3nnc(Cc4ccccc4)o3)cc2N1	NR1D1 modulator 17.7 | NR1D1 mod conf 20.7
COc1ccc(C2=NN(C(=O)COc3ncnc4ccccc34)C(c3ccco3)C2)cc1 (stereo not given)	NR1D1 modulator 31 | NR1D1 mod conf inactive
N#Cc1ccc(/C=C2\CC3(OC(=O)c4ccc(F)cc4)CCCN2C3)cc1 (stereo not given)	none (no result: PG9 Ab binder, NR2E3 ag-1, NR2E3 ag-2)
C/C(=N\NC(=O)c1ccccc1-n1cccc1)c1ccccn1	none (no result: NR2E3 ag-2)
Cc1ccc(C#N)c(SCc2cc3c(cc2Cl)OCO3)n1	none
CN1/C(=C\C=C2/SC(=S)NC2=O)C(C)(C)c2ccccc21	NR1D1 modulator 37.4 | NR1D1 mod conf 18.9
CCC(C(=O)Nc1nnc(-c2ccco2)s1)c1ccccc1 (stereo not given)	NR1D1 modulator 15 | NR1D1 mod conf inactive

Compound activity as filed in PubChem BioAssay.
